PMC6045484 (ACS Omega, 2018)
≈ marks a conversion by molar mass, not a printed value.

How the values were obtained:
C. glabrata ATCC90030 = assay: in vitro antifungal activity; type: cell-based, Candida glabrata
Outline: (§1)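 Modified NCCLS broth method in Sabouraud dextrose. Inoculum set by OD630 to 1.5 × 10^3 CFU/mL. Test compound serially diluted in 20% DMSO/saline, duplicate wells, up to 20 μg/mL. Incubated 70–74 h at 35 °C; 530 nm read before and after. IC50 is 50% growth inhibition; MIC is no detectable growth. MFC from clear wells subcultured on agar. Amphotericin B control.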

MRSA (ATCC33591) = assay: in vitro antibacterial activity; type: cell-based, methicillin-resistant Staphylococcus aureus; settings: methicillin-resistant S. aureus; highest test concentration 20 μg/mL
Outline: (§2)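 Test compound serially diluted in 20% DMSO/saline and plated in duplicate, up to 20 μg/mL. Inoculum in cation-adjusted Mueller–Hinton broth, pH 7.3, set by OD630 to 5 × 10^5 CFU/mL. Incubated 16–20 h at 35 °C; 530 nm read before and after. IC50 is 50% growth inhibition; MIC is no detectable growth. MBC from clear wells subcultured on agar. Ciprofloxacin control.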

SA (ATCC29213) = assay: in vitro antibacterial activity; type: cell-based; settings: Staphylococcus aureus; highest test concentration 20 μg/mL
Outline: as §2

A. fumigatus ATCC 90906 = assay: in vitro antifungal activity; type: cell-based, Aspergillus fumigatus
Outline: as §1

[1] = tested on: SK-MEL, KB, BT-549, SK-OV-3, VERO and LLC-PK1 cells; assay: cytotoxicity, neutral red uptake assay; type: cell-based, mammalian; settings: highest test concentration 4760 ng/mL
Outline: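 Cells seeded at 25 000/well and allowed 24 h to reach confluence. Test compound was then added and incubated 48 h. Viable cells were counted by a modified neutral red uptake method. The panel was four human cancer lines and two noncancerous mammalian kidney lines. Doxorubicin served as positive control and DMSO as negative control.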

[2] = tested on: M. intracellulare (ATCC23068); assay: in vitro antibacterial activity, modified alamarBlue procedure; type: cell-based, Mycobacterium intracellulare; settings: highest test concentration 20 μg/mL
Outline: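 Modified alamarBlue microplate method. Test compound serially diluted in 20% DMSO/saline, duplicate wells, up to 20 μg/mL. Inoculum 2.0 × 10^6 CFU/mL in Middlebrook 7H9 with OADC, pH 7.3, containing 5% alamarBlue. Incubated 70–74 h at 37 °C, 10% CO2; fluorescence 544ex/590em read before and after. MIC: no blue-to-pink change. MBC by subculturing blue wells on agar. Ciprofloxacin control.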

[3] = tested on: L. donovani promastigotes; assay: in vitro antileishmanial activity, alamarBlue assay; type: cell-based, Leishmania donovani; settings: promastigotes, 48 h
C. neoformans ATCC90113 = assay: in vitro antifungal activity; type: cell-based, Cryptococcus neoformans
Outline: as §1

C. krusei ATCC6258 = assay: in vitro antifungal activity; type: cell-based, Candida krusei
Outline: as §1

P. falciparum (W2) = assay: in vitro antimalarial activity, plasmodial LDH; type: cell-based, Plasmodium falciparum; settings: CQ-resistant W2 strain, 72 h
Outline: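 P. falciparum-infected erythrocytes (2% parasitemia, 2% hematocrit) in RPMI 1640 with 10% human serum and 60 μg/mL amikacin. Exposed to test compound dilutions for 72 h at 37 °C under 90% N2/5% O2/5% CO2. LDH measured with Malstat reagent (30 min, room temperature), then NBT/PES for 1 h in the dark, stopped with 5% acetic acid, read at 650 nm. IC50 from dose-response curves.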

C. albicans ATCC90028 = assay: in vitro antifungal activity; type: cell-based, Candida albicans
Outline: as §1

P. falciparum (D6) = assay: in vitro antimalarial activity, plasmodial LDH; type: cell-based, Plasmodium falciparum; settings: CQ-sensitive D6 strain, 72 h

Compound | C. glabrata IC50 (C. glabrata ATCC90030) | C. glabrata MFC (C. glabrata ATCC90030) | C. glabrata MIC (C. glabrata ATCC90030) | IC50 (concentration that affords 50% growth inhibition), MRSA (MRSA (ATCC33591)) | MBC (minimum bactericidal concentration), MRSA (MRSA (ATCC33591)) | MIC, MRSA (MRSA (ATCC33591)) | IC50 (concentration that affords 50% growth inhibition), SA (SA (ATCC29213)) | MBC (minimum bactericidal concentration), SA (SA (ATCC29213)) | MIC, SA (SA (ATCC29213)) | A. fumigatus IC50 (A. fumigatus ATCC 90906) | A. fumigatus MFC (A. fumigatus ATCC 90906) | A. fumigatus MIC (A. fumigatus ATCC 90906) | cytotoxicity CTX [1] | IC50 (concentration that affords 50% growth inhibition), M. intracellulare [2] [µg/mL] | MBC (minimum bactericidal concentration), M. intracellulare [2] [µg/mL] | MIC, M. intracellulare [2] [µg/mL] | L. donovani IC50 [3] [µg/mL] | L. donovani IC90 [3] [µg/mL] | C. neoformans IC50 (C. neoformans ATCC90113) [µg/mL] | C. neoformans MFC (C. neoformans ATCC90113) [µg/mL] | other results
CCCCCCOc1c(OC)cc(NC(C)CCCNC(=O)C2CCCN2)c2nc(C(C)(C)C)ccc12 (stereo not drawn) [compound 103, N-(4-(2-tert-Butyl-5-(hexyloxy)-6-methoxyquinolin-8-lamino)pentyl)pyrrolidine-2-carboxamide] | 8.91 µg/mL | 10.00 µg/mL | 10.00 µg/mL | 2.64 µg/mL (≈ 5.15 µM) | 20.00 µg/mL (≈ 39 µM) | 5.00 µg/mL (≈ 9.75 µM) | 2.89 µg/mL (≈ 5.64 µM) | 10.00 µg/mL (≈ 19.5 µM) | 5.00 µg/mL (≈ 9.75 µM) | NA (NA, no activity at the highest test concentration of 20 μg/mL) | NA (NA, no activity at the highest test concentration of 20 μg/mL) | NA (NA, no activity at the highest test concentration of 20 μg/mL) | NC (NC, not cytotoxic up to 4760 ng/mL (4.76 μg/mL)) | 5.94 (≈ 11.6 µM) | 10.00 (≈ 19.5 µM) | 10.00 (≈ 19.5 µM) | 4.0 | 6.8 | 1.49 | 2.50 | C. neoformans MIC (C. neoformans ATCC90113): 2.50 µg/mL; C. krusei IC50 (C. krusei ATCC6258): 8.76 µg/mL; C. krusei MFC (C. krusei ATCC6258): 10.00 µg/mL; C. krusei MIC (C. krusei ATCC6258): 10.00 µg/mL; P. falciparum (W2) IC50 (P. falciparum (W2)): 2.7 µg/mL; C. albicans IC50 (C. albicans ATCC90028): 11.54 µg/mL; C. albicans MFC (C. albicans ATCC90028): 20.00 µg/mL; C. albicans MIC (C. albicans ATCC90028): 20.00 µg/mL; P. falciparum (D6) IC50 (P. falciparum (D6)): 4 µg/mL
CCCCCCCOc1c(OC)cc(NC(C)CCCNC(=O)C2CCCN2)c2nc(C(C)(C)C)ccc12 (stereo not drawn) [compound 113, N-(4-(2-tert-Butyl-5-(heptyloxy)-6-methoxyquinolin-8-lamino)pentyl)pyrrolidine-2-carboxamide] | NA (NA, no activity at the highest test concentration of 20 μg/mL) | NA (NA, no activity at the highest test concentration of 20 μg/mL) | NA (NA, no activity at the highest test concentration of 20 μg/mL) | 3.16 µg/mL (≈ 6 µM) | 20.00 µg/mL (≈ 38 µM) | 5.00 µg/mL (≈ 9.49 µM) | 3.52 µg/mL (≈ 6.68 µM) | 10.00 µg/mL (≈ 19 µM) | 10.00 µg/mL (≈ 19 µM) | NA (NA, no activity at the highest test concentration of 20 μg/mL) | NA (NA, no activity at the highest test concentration of 20 μg/mL) | NA (NA, no activity at the highest test concentration of 20 μg/mL) | NC (NC, not cytotoxic up to 4760 ng/mL (4.76 μg/mL)) | 16.67 (≈ 31.6 µM) | 20.00 (≈ 38 µM) | 20.00 (≈ 38 µM) | 3.8 | 7 | 2.93 | 5.00 | C. neoformans MIC (C. neoformans ATCC90113): 5.00 µg/mL; C. krusei IC50 (C. krusei ATCC6258): NA (NA, no activity at the highest test concentration of 20 μg/mL); C. krusei MFC (C. krusei ATCC6258): NA (NA, no activity at the highest test concentration of 20 μg/mL); C. krusei MIC (C. krusei ATCC6258): NA (NA, no activity at the highest test concentration of 20 μg/mL); P. falciparum (W2) IC50 (P. falciparum (W2)): 1.5 µg/mL; C. albicans IC50 (C. albicans ATCC90028): NA (NA, no activity at the highest test concentration of 20 μg/mL); C. albicans MFC (C. albicans ATCC90028): NA (NA, no activity at the highest test concentration of 20 μg/mL); C. albicans MIC (C. albicans ATCC90028): NA (NA, no activity at the highest test concentration of 20 μg/mL); P. falciparum (D6) IC50 (P. falciparum (D6)): 2.4 µg/mL
CCCCCCCCOc1c(OC)cc(NC(C)CCCNC(=O)C(N)CCCN)c2nc(C(C)(C)C)ccc12 (stereo not drawn) [compound 118, 2,5-Diamino-N-(4-(2-tert-butyl-6-methoxy-5-(octyloxy)quinolin-8-lamino)pentyl)-pentanamide] | 8.05 µg/mL | >20 µg/mL | >20 µg/mL | NA (NA, no activity at the highest test concentration of 20 μg/mL) | NA (NA, no activity at the highest test concentration of 20 μg/mL) | NA (NA, no activity at the highest test concentration of 20 μg/mL) | NA (NA, no activity at the highest test concentration of 20 μg/mL) | NA (NA, no activity at the highest test concentration of 20 μg/mL) | NA (NA, no activity at the highest test concentration of 20 μg/mL) | NA (NA, no activity at the highest test concentration of 20 μg/mL) | NA (NA, no activity at the highest test concentration of 20 μg/mL) | NA (NA, no activity at the highest test concentration of 20 μg/mL) | NC (NC, not cytotoxic up to 4760 ng/mL (4.76 μg/mL)) | 7.71 (≈ 13.8 µM) | >20 | >20 | 26.61 | 37.9 | 4.93 | >20 | C. neoformans MIC (C. neoformans ATCC90113): >20 µg/mL; C. krusei IC50 (C. krusei ATCC6258): 15.36 µg/mL; C. krusei MFC (C. krusei ATCC6258): >20 µg/mL; C. krusei MIC (C. krusei ATCC6258): >20 µg/mL; P. falciparum (W2) IC50 (P. falciparum (W2)): NA (NA, not active); C. albicans IC50 (C. albicans ATCC90028): 19.95 µg/mL; C. albicans MFC (C. albicans ATCC90028): >20 µg/mL; C. albicans MIC (C. albicans ATCC90028): >20 µg/mL; P. falciparum (D6) IC50 (P. falciparum (D6)): NA (NA, not active)
